Structures are written as SMILES. In brackets after ≈: the same amount, converted by molar mass.

From ChEMBL document CHEMBL1132437, “Synthesis and antimicrobial activity of 4H-4-oxoquinolizine derivatives: consequences of structural modification at the C-8 position” (1999) come the findings set out here.

One assay has as its system Enterococcus faecium. The assay can be described thus: In vitro antibacterial activity against gram-positive Enterococcus faecium ATCC 8043. It counts as functional. Conditions: Enterococcus faecium, ATCC 8043; read-out: MIC. An outline of the steps: (§1)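 Agar dilution MIC determination following the National Committee for Clinical Laboratory Standards recommendations.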

In assay [1] the test system is Escherichia coli. The assay can be described thus: In vitro antibacterial activity against gram negative Escherichia coli KNK 437. The format is functional. Conditions: Escherichia coli; read-out: MIC. An outline of the steps:
as §1

Assay [2] deals with Pseudomonas aeruginosa. The experiment in a line: In vitro antibacterial activity against gram negative P. aeruginosa DPHP 5263. The note with it: Pseudomonas aeruginosa, DPHP 5263; read-out: MIC. The format is functional. Summed up:
as §1

In assay [3] the test system is Pseudomonas aeruginosa. The assay can be described thus: Not Plasmodium species. It counts as functional.
The subject of a further assay is Burkholderia cepacia. The experiment in a line: In vitro antibacterial activity against gram negative Pseudomonas cepacia 2961. It counts as functional. Conditions: Burkholderia cepacia; read-out: MIC. Summed up:
as §1

The test system of assay [4] is Staphylococcus aureus. The assay can be described thus: In vitro antibacterial activity against gram-positive Staphylococcus aureus 1775. It counts as functional. Conditions: Staphylococcus aureus; read-out: MIC. An outline of the steps: as §1
Assay [5] concerns Staphylococcus aureus. The experiment in a line: In vitro antibacterial activity against gram-positive Staphylococcus aureus NCTC 10649M. It counts as functional. Summed up: as §1
For the next assay, the system named is Streptococcus pyogenes. The assay can be described thus: In vitro antibacterial activity against gram positive Streptococcus pyogenes 930. It counts as functional. An outline of the steps: as §1
The test system of assay [6] is Staphylococcus aureus. The assay can be described thus: In vivo efficacy against Staphylococcus aureus NCTC 10649M in mouse protection test after p.o. administration. It counts as functional. The note with it: Staphylococcus aureus, po; read-out: ED50. Summed up: (§2)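 Mouse protection model: mice infected intravenously with 100-fold LD50 of the organism. Compound given by subcutaneous injection or oral gavage at 1 and 5 h after infection, over a dose range. Deaths tracked for 7 days post-inoculation. ED50 is the dose giving 50% survival of treated mice over the trial.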

For assay [7], the system named is Staphylococcus aureus. The experiment in a line: In vivo efficacy against Staphylococcus aureus NCTC 10649M in mouse. It counts as functional. Conditions: Staphylococcus aureus; read-out: ED50. An outline of the steps: as §2
Assay [8] has as its system Escherichia coli. The experiment in a line: In vivo efficacy against Escherichia coli JUHL in mouse protection test after p.o. administration. The note with it: Escherichia coli, po; read-out: ED50. It counts as functional. Summed up:
as §2

Assay [9] concerns Escherichia coli. The experiment in a line: In vivo efficacy against Escherichia coli JUHL in mouse protection test after subcutaneous administration. The format is functional. Conditions: Escherichia coli, sc; read-out: ED50. An outline of the steps: as §2
Assay [10] has as its system Pseudomonas aeruginosa. The assay can be described thus: In vitro antibacterial activity against Gram-negative Pseudomonas aeruginosa 5007. The format is functional. Conditions: Pseudomonas aeruginosa; read-out: MIC. An outline of the steps:
as §1

Assay [11] has as its system Pseudomonas aeruginosa. The assay can be described thus: In vivo efficacy against Pseudomonas aeruginosa 5007 in mouse protection test after subcutaneous administration. Conditions: Pseudomonas aeruginosa, sc; read-out: ED50. It counts as functional. An outline of the steps: as §2
For assay [12], the system named is Pseudomonas aeruginosa. The assay can be described thus: In vivo efficacy against Pseudomonas aeruginosa 5007 in mouse protection test after administration by oral gavage. It counts as functional. Conditions: Pseudomonas aeruginosa, po; read-out: ED50. Summed up: as §2
Assay [13] deals with Mus musculus. The experiment in a line: In vivo efficacy against Streptococcus pneumoniae ATCC 6303 in mouse protection test after administration by oral gavage. It counts as functional. Summed up:
as §2

A further assay deals with Streptococcus pneumoniae. The assay can be described thus: In vivo efficacy against Streptococcus pneumoniae ATCC 6303 in mouse protection test after s.c. administration. Conditions: Streptococcus pneumoniae, sc; read-out: ED50. The format is functional. Summed up: as §2
Assay [14] concerns Mus musculus. The assay can be described thus: In vivo efficacy against Staphylococcus aureus NCTC 10649M in mouse protection test.
Setting [15] is: Staphylococcus aureus, NCTC 10649, read-out: MIC.
[16] abbreviates: Streptococcus pyogenes, read-out: MIC.

Consider `Cc1c(N2CCC2)c(F)cn2c(=O)c(C(=O)O)cc(C3CC3)c12`, for which the MIC (as a rule, the lowest concentration found to suppress growth) in the assay with Enterococcus faecium was 0.78 µg/mL (≈ 2.47 µM); with Escherichia coli [1], 3.1 µg/mL (≈ 9.8 µM); with Pseudomonas aeruginosa [2] it was above 10 µg/mL; against Pseudomonas aeruginosa [3] it was 3.1 µg/mL (≈ 9.8 µM); in the assay on Burkholderia cepacia it was 3.1 µg/mL (≈ 9.8 µM); in the assay with Staphylococcus aureus [4] it was 3.1 µg/mL (≈ 9.8 µM). Besides, the figures for the MIC in the assay with Staphylococcus aureus [5] (setting [15]) and in the assay with Streptococcus pyogenes (setting [16]) were 0.2 µg/mL (≈ 0.632 µM) and 0.78 µg/mL (≈ 2.47 µM), respectively.

With `Cc1c(N2C[C@@H](N)[C@@H](C3CC3)C2)c(F)cn2c(=O)c(C(=O)O)cc(C3CC3)c12` (stereo in doubt; 3s), the MIC with Enterococcus faecium was 0.1 µg/mL (≈ 0.259 µM); in the assay with Escherichia coli [1], 0.2 µg/mL (≈ 0.519 µM); in the assay on Pseudomonas aeruginosa [10], 0.39 µg/mL (≈ 1.01 µM); in the assay on Pseudomonas aeruginosa [2], 12.5 µg/mL (≈ 32.4 µM); in the assay on Burkholderia cepacia, 0.78 µg/mL (≈ 2.02 µM); in the assay on Staphylococcus aureus [4], 0.39 µg/mL (≈ 1.01 µM). Besides, the MIC with Staphylococcus aureus [5] amounted to 0.02 µg/mL (≈ 0.0519 µM); with Streptococcus pyogenes, 0.1 µg/mL (≈ 0.259 µM). Further, the ED50 (commonly the dose at which the effect has come halfway, by size or by number of responders) came to 3.4 mg/kg in the assay on Staphylococcus aureus [6], 1.5 mg/kg in the assay with Staphylococcus aureus [7], 6.6 mg/kg in the assay with Escherichia coli [8] and 3.7 mg/kg in the assay on Escherichia coli [9].

On to `Cc1c(N2C[C@@H]3CCCC[C@]3(CN)C2)c(F)cn2c(=O)c(C(=O)O)cc(C3CC3)c12`, for which the MIC in the assay on Enterococcus faecium was 0.02 µg/mL (≈ 0.0484 µM); in the assay on Escherichia coli [1], 1.56 µg/mL (≈ 3.77 µM); in the assay with Pseudomonas aeruginosa [10], 3.1 µg/mL (≈ 7.5 µM); in the assay on Pseudomonas aeruginosa [2], 50 µg/mL (≈ 121 µM); in the assay with Burkholderia cepacia it was 3.1 µg/mL (≈ 7.5 µM); in the assay on Staphylococcus aureus [4] it was 0.2 µg/mL (≈ 0.484 µM). Also, the results for the MIC in the assay on Staphylococcus aureus [5] (setting [15]) and with Streptococcus pyogenes (setting [16]) were 0.002 µg/mL (≈ 0.00484 µM) and 0.02 µg/mL (≈ 0.0484 µM), respectively. Besides, the ED50 in the assay with Pseudomonas aeruginosa [11] was above 32 mg/kg; with Staphylococcus aureus [6], 17.7 mg/kg; with Staphylococcus aureus [7], 1.8 mg/kg; in the assay with Escherichia coli [8] it was above 20 mg/kg; in the assay with Escherichia coli [9] it was above 5 mg/kg; in the assay on Pseudomonas aeruginosa [12], above 50 mg/kg.

Regarding `Cc1c(N2C[C@H](C3CC3)[C@@H](N)C2)c(F)cn2c(=O)c(C(=O)O)cc(C3CC3)c12`, the MIC with Enterococcus faecium worked out at 0.1 µg/mL (≈ 0.259 µM); in the assay with Escherichia coli [1] it was 0.2 µg/mL (≈ 0.519 µM); in the assay on Pseudomonas aeruginosa [10], 0.39 µg/mL (≈ 1.01 µM); in the assay with Pseudomonas aeruginosa [2], 12.5 µg/mL (≈ 32.4 µM); in the assay on Burkholderia cepacia it was 1.56 µg/mL (≈ 4.05 µM); with Staphylococcus aureus [4], 0.78 µg/mL (≈ 2.02 µM). The MIC stood at 0.02 µg/mL (≈ 0.0519 µM) in the assay on Staphylococcus aureus [5] (setting [15]) and 0.1 µg/mL (≈ 0.259 µM) with Streptococcus pyogenes (setting [16]). Moreover, the ED50 was above 32 mg/kg in the assay on Pseudomonas aeruginosa [11]; 11.2 mg/kg with Staphylococcus aureus [6]; 3 mg/kg in the assay with Staphylococcus aureus [7]; above 50 mg/kg in the assay on Mus musculus [13]; above 8 mg/kg with Streptococcus pneumoniae; above 10 mg/kg in the assay with Escherichia coli [8]. Besides, the ED50 in the assay with Escherichia coli [9] was 1.2 mg/kg; in the assay with Pseudomonas aeruginosa [12] it was above 50 mg/kg.

For `Cc1c(N2CC[C@@H](NCCF)C2)c(F)cn2c(=O)c(C(=O)O)cc(C3CC3)c12`, the MIC in the assay on Enterococcus faecium stood at 0.1 µg/mL (≈ 0.255 µM); in the assay on Escherichia coli [1], 1.56 µg/mL (≈ 3.99 µM); with Pseudomonas aeruginosa [10] it was 1.56 µg/mL (≈ 3.99 µM); in the assay on Pseudomonas aeruginosa [2] it was 25 µg/mL (≈ 63.9 µM); in the assay on Burkholderia cepacia it was 1.56 µg/mL (≈ 3.99 µM); in the assay with Staphylococcus aureus [4], 0.39 µg/mL (≈ 0.996 µM). For the same compound, the figures for the MIC in the assay with Staphylococcus aureus [5] (setting [15]) and in the assay on Streptococcus pyogenes (setting [16]) were 0.02 µg/mL (≈ 0.0511 µM) and 0.05 µg/mL (≈ 0.128 µM), respectively. Further, the ED50 was above 32 mg/kg in the assay with Pseudomonas aeruginosa [11]; 9.6 mg/kg in the assay on Staphylococcus aureus [6]; 30.7 mg/kg in the assay on Mus musculus [13]; 8 mg/kg in the assay with Streptococcus pneumoniae; 34.1 mg/kg with Escherichia coli [8]; 4.4 mg/kg in the assay on Escherichia coli [9]. Also, the values for the ED50 with Pseudomonas aeruginosa [12] and with Mus musculus [14] were above 50 mg/kg and 2.1 mg/kg, respectively.

For the compound `Cc1c(N2CCCC(NC3CC3)C2)c(F)cn2c(=O)c(C(=O)O)cc(C3CC3)c12` (centres undefined), the MIC was 0.05 µg/mL (≈ 0.125 µM) in the assay on Enterococcus faecium; 0.2 µg/mL (≈ 0.501 µM) in the assay with Escherichia coli [1]; 0.39 µg/mL (≈ 0.976 µM) in the assay with Pseudomonas aeruginosa [10]; 25 µg/mL (≈ 62.6 µM) in the assay with Pseudomonas aeruginosa [2]; 3.1 µg/mL (≈ 7.76 µM) in the assay on Burkholderia cepacia; 1.56 µg/mL (≈ 3.91 µM) in the assay on Staphylococcus aureus [4]. The values for the MIC in the assay with Staphylococcus aureus [5] (setting [15]) and in the assay with Streptococcus pyogenes (setting [16]) were 0.01 µg/mL (≈ 0.025 µM) and 0.05 µg/mL (≈ 0.125 µM), respectively. Moreover, the ED50 in the assay on Pseudomonas aeruginosa [11] is above 32 mg/kg; with Staphylococcus aureus [6] it was 2.1 mg/kg; with Mus musculus [13], 2.5 mg/kg; in the assay with Streptococcus pneumoniae, 1 mg/kg; in the assay on Escherichia coli [8], 8 mg/kg; in the assay with Escherichia coli [9], 2.8 mg/kg. Moreover, the ED50 in the assay on Pseudomonas aeruginosa [12] was above 50 mg/kg; in the assay with Mus musculus [14] it was 0.4 mg/kg.

As to `Cc1c(N2CC[C@@H]3[C@H](N)[C@@H]3C2)c(F)cn2c(=O)c(C(=O)O)cc(C3CC3)c12`, the MIC worked out at 0.05 µg/mL (≈ 0.135 µM) with Enterococcus faecium; 0.2 µg/mL (≈ 0.538 µM) with Escherichia coli [1]; 0.39 µg/mL (≈ 1.05 µM) in the assay with Pseudomonas aeruginosa [10]; 6.2 µg/mL (≈ 16.7 µM) in the assay with Pseudomonas aeruginosa [2]; 3.1 µg/mL (≈ 8.35 µM) in the assay on Burkholderia cepacia; 1.56 µg/mL (≈ 4.2 µM) in the assay on Staphylococcus aureus [4]. In addition, the MIC in the assay on Staphylococcus aureus [5] (setting [15]) came out at 0.02 µg/mL (≈ 0.0538 µM); in the assay with Streptococcus pyogenes (setting [16]), 0.05 µg/mL (≈ 0.135 µM). The ED50 in the assay on Staphylococcus aureus [6] is 4.1 mg/kg; in the assay on Escherichia coli [8] it was 5 mg/kg; with Escherichia coli [9], 0.9 mg/kg; in the assay with Mus musculus [14], 1.2 mg/kg.
